In paper PMC6344890 (Journal of medicinal chemistry, 2018):
Blank lines part the entries; values can stand above or below the compound they belong to.

Experiments:
[1] = test system: GABAA, serotonin receptors, dopamine receptors, and muscarinic and nicotinic acetylcholine receptors; test: Psychoactive Drug Screening Program radioligand binding panel; settings: PDSP, Supplementary Table 2
hERG = hERG (Homo sapiens, UniProt Q12809); test: Psychoactive Drug Screening Program hERG binding; settings: PDSP
Sequence of hERG (Q12809 whole entry): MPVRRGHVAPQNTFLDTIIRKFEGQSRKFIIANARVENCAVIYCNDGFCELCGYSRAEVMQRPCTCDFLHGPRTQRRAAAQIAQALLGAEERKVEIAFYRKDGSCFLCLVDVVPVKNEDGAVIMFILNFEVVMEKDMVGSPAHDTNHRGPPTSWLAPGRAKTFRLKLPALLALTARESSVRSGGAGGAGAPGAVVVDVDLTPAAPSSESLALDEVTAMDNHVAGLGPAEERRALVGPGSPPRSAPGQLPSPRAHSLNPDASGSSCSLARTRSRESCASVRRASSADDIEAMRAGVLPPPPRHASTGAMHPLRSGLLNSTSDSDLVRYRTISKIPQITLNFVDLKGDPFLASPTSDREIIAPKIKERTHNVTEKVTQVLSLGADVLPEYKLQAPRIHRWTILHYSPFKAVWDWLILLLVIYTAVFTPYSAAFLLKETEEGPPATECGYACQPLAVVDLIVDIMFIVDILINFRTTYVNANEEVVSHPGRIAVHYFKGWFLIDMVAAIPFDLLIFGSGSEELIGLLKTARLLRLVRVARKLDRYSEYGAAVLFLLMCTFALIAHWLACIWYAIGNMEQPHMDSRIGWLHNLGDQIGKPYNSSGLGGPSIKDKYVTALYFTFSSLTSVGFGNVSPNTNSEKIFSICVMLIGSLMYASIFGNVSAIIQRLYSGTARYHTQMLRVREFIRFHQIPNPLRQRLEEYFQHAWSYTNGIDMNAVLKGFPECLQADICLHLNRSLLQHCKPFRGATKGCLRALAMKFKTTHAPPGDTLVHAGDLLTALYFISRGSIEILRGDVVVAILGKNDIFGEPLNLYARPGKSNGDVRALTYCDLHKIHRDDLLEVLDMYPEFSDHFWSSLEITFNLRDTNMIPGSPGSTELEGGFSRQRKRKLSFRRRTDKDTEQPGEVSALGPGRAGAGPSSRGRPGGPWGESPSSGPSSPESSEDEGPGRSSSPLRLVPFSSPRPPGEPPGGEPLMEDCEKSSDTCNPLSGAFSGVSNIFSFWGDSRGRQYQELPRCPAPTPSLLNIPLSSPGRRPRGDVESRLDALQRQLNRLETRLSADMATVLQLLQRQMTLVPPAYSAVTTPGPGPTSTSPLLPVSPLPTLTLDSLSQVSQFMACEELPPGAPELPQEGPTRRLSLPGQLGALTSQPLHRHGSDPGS

[2] = format: in vivo; settings: 20 mg/kg ip or po, mice
CREB phosphorylation = test: pCREB:tCREB ratio in forebrain by ELISA; format: in vivo, mice; settings: 5a alone 20 mg/kg ip or po, 1, 2 or 12 h
[3] = Reactivity analysis with N-acetyl cysteine, HPLC-PDA; format: physicochemical; settings: 250 μM compound, N-acetyl cysteine 5 mM, PBS 50 mM pH 7.4, 37 °C, 2 and 12 h
Outline: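 Test compound (250 µM) or N-ethylmaleimide (250 µM) was incubated with or without N-acetylcysteine (5 mM) in 50 mM PBS, pH 7.4, at 37 °C. Aliquots were taken at 2 and 12 h and analysed by HPLC-PDA. Peak areas at each analyte's UV λmax gave the relative abundance of remaining starting material.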

sGC signaling = test: PC12-OGD assay with co-incubation of the sGC inhibitor ODQ, MTT readout; format: cell-based; settings: ODQ 10 μM
Outline: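 This was the PC12 OGD protocol (90 min glucose-free HBSS under argon at 37 °C, then 24 h in growth medium with test compound), with ODQ (10 µM) co-incubated. Viability was read by MTT (0.5 mg/mL, 4 h, DMSO-solubilised, 540 nm) relative to vehicle control. Mean ± SEM, n = 3, duplicate experiments; one-way ANOVA with Dunnett's test.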

PC12 cells [4] = test: Oxygen glucose deprivation; format: cell-based; settings: PC12-OGD primary assay, 1, 10, 25 μM
Outline: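 PC12 cells (passage 12–14, undifferentiated) were plated overnight in serum-containing DMEM/F12. They were deprived of glucose and oxygen for 1.5 h (glucose-free HBSS, argon, 37 °C). The medium was then replaced with growth medium containing test compound (1, 10, 25 µM) or DMSO for 24 h. MTT (0.5 mg/mL) was added for 4 h and dissolved in DMSO, with absorbance read at 540 nm. Viability is % change versus vehicle control; mean ± SEM, n = 3, triplicate experiments; ANOVA with Dunnett's test.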

PC12 cells [5] = test: NO production as NO2− in the primary assay; format: cell-based
PC12 cells [6] = test: OGD neuroprotection concentration response, PrestoBlue; format: cell-based; settings: 50 μM, OGD-exposed PC12 cells
Outline: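 Undifferentiated PC12 cells (passage 12–14) were plated overnight in DMEM/F12 with 5% FBS and 5% HS. They were given 1.5 h OGD in glucose-free HBSS under argon at 37 °C. Fresh growth medium with test compound (0.1, 1, 5, 10, 25, 50 µM) or DMSO followed, for 24 h at 37 °C. PrestoBlue (10%) was added for 30 min, and fluorescence was read at 560/590 nm. Results are % change versus vehicle control; non-OGD plates were included.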

PC12 cells [7] = test: LC-MS/MS study of cell permeability; format: in vitro ADME; settings: 25 μM, 24 h, control and OGD-treated PC12 cells
Outline: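 PC12 cells (1×10^6) were given 1.5 h OGD under argon at 37 °C, or kept without OGD on a control plate. They were then exposed to 25 µM test compound or vehicle for 24 h. Medium was collected, and cytosol was taken by lysis in HEPES/NP-40 buffer for 15 min at 0 °C and centrifuged. Samples were diluted in 2% formic acid and spiked with an analogue internal standard. Analysis was positive-ESI UPLC-MS/MS, with MRM peak areas normalised to the internal standard.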

[8] = test system: benzodiazepine (BZP) rat brain site; test: Psychoactive Drug Screening Program binding, benzodiazepine; settings: PDSP
delta opioid receptor = delta opioid receptor (Homo sapiens, UniProt P41143); test: Psychoactive Drug Screening Program binding, delta opioid receptor; settings: PDSP
Sequence of delta opioid receptor (P41143 whole entry): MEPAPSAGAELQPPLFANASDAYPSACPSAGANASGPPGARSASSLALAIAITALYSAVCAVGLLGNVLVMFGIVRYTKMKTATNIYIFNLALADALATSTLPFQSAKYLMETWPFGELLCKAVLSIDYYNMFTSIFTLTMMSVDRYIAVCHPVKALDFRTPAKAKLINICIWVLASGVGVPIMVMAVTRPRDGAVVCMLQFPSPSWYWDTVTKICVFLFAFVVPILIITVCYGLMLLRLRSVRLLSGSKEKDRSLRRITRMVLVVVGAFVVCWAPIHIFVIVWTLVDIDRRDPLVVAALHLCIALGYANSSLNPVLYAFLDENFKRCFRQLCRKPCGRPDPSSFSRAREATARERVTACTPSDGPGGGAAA

male C57BL/6 mice = test: Step-through passive avoidance; format: in vivo; settings: scopolamine 1 mg/kg ip 30 min prior to training alone (negative control); vehicle-treated 270 ± 29 s; mean ± SEM

Compound: CC1CCN(Cc2no[n+]([O-])c2-c2ccc(F)cc2)CC1 [Furoxan 5a, 3-(4-Fluorophenyl)-4-((4-methylpiperidin-1-yl)methyl)-1,2,5-oxadiaozle 2-Oxide]
- interference with radioligand binding, receptor panel [1]: does not interfere with binding of any radioligands for all receptors screened
- hERG binding (hERG): No hERG binding was observed
- presence in forebrain and plasma after 12 h [2]: detectable levels after 12 h
- effect on pCREB (pCREB:tCREB ratio), forebrain (CREB phosphorylation): no effect on pCREB was observed
- reactivity with excess thiol [3]: negligible reactivity
- neuroprotective effects on co-incubation with ODQ (sGC signaling): completely blocked
- neuroprotection (in words) (PC12 cells [4]): noticeable neuroprotective activity
- NO production in the form of NO2− (PC12 cells [5]): negligible NO production
- toxicity at the highest concentration tested (PC12 cells [6]): no toxicity was observed
- distribution between media (supernatant) and cytosol (PC12 cells [7]): found in greatest amounts in the cytosol

Compound: CC1CCN(Cc2no[n+]([O-])c2-c2ccc(Br)cc2)CC1 [Furoxan 5c, 3-(4-Bromophenyl)-4-((4-methylpiperdin-1-yl)methyl)-1,2,5-oxadiazole 2-Oxide]
- neuroprotection (in words) (PC12 cells [4]): noticeable neuroprotective activity

Compound: CC1CCN(Cc2no[n+]([O-])c2-c2ccc(OC(F)F)cc2)CC1 [Furoxan 5d, 3-(4-(Difluoromethoxy)phenyl)-4-((4-methylpiperidin-1-yl)-methyl)-1,2,5-oxadiazole 2-Oxide]
- neuroprotection (in words) (PC12 cells [4]): noticeable neuroprotective activity

Compound: CN1[C@@H]2C[C@@H](OC(=O)[C@H](CO)c3ccccc3)C[C@H]1[C@@H]1O[C@@H]12 [Scopolamine]
- latency to enter the dark compartment 24 h after training (male C57BL/6 mice): 63.5 ± 30 s

The next lines start with results.

- inhibition of binding at the benzodiazepine (BZP) rat brain site [8]: significantly inhibited binding
- inhibition of binding at the delta opioid receptor (delta opioid receptor): significantly inhibited binding
- distribution between media (supernatant) and cytosol (PC12 cells [7]): found in greatest amounts in the cytosol
Compound: [2H]C1([2H])CC(C)CC([2H])([2H])N1Cc1no[n+]([O-])c1-c1ccc(F)cc1 [Furoxan 7a, 3-(4-Fluorophenyl)-4-((4-methylpiperidin-1-yl-2,2,6,6-d4)methyl)-1,2,5-oxadiazole 2-Oxide]
- neuroprotection (in words) (PC12 cells [4]): no neuroprotective effects

- reactivity with excess thiol [3]: complete reaction
Compound: CCN1C(=O)C=CC1=O [NEM, N-ethylmaleimide, reference compound]
